Source: PubChem BioAssay (The Scripps Research Institute Molecular Screening Center)
HTR5A inv ag = counter-screen for OPRM1-OPRD1 inverse agonists: human HTR5A inverse agonism | 340,000 tested, 0.083% active | inhibition, % at 9.3 µM | P47898 | HTR5A cell line, luminescence; in the data active = inhibition mostly above about 23%, no sharp cut-off; inactive = mostly below about 18%;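 note: 0% = cells with DMSO and 100% = no-cell wells with DMSO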
Target sequence (P47898 whole entry, looked up): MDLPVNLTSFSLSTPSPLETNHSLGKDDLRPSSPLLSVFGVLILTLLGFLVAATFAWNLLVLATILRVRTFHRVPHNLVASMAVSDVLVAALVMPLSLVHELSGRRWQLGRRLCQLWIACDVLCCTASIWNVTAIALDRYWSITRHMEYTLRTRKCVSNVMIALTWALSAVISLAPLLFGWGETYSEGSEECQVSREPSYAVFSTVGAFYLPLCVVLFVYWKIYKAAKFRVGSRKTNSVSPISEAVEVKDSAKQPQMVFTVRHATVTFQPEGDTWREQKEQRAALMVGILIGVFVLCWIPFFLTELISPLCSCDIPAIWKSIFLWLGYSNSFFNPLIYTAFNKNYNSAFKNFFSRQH
MC4R barr agon = agonists of human melanocortin 4 receptor (MC4R) beta-arrestin; P32245; U2OS MC4R beta-arrestin complementation, luminescence; percent of melanotan II response, DMSO zero; activation, % at 8.9 µM; 360,000 tested, 0.98% active;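 active = activation above a per-plate cutoff, the mean activation of sample wells on that plate plus 3 SD, cut at about 8% in these data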
Target sequence (P32245 whole entry, looked up): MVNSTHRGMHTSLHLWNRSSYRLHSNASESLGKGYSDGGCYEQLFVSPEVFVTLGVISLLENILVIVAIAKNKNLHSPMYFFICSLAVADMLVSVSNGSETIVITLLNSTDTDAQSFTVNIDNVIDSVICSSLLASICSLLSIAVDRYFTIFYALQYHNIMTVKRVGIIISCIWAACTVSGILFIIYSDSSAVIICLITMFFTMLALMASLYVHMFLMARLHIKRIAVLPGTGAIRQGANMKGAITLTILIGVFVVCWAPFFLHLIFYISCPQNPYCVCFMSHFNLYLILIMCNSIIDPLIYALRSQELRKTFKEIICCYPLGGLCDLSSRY
OPRM1-OPRD1 ag = OPRM1-OPRD1 heterodimerization agonism; P35372+P41143; cells, luminescence; activation, % at 9.3 µM; 340,000 tested, 0.3% active; in the data active = activation above about 18%;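 note: 0% = vehicle-treated cells and 100% = reference agonist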
MC4R antag cAMP = antagonists of human melanocortin 4 receptor (MC4R). 360,000 tested, 0.48% active. inhibition, % at 6.5 µM. MC4R-expressing cells, MTII-stimulated cAMP, LANCE TR-FRET. P32245;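 active = inhibition above its plate's cutoff, the mean of tested wells on that plate plus 3 SD, cut at about 29% in these data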;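 note: 0% = Melanotan II alone and 100% = Melanotan II plus saturating MCL0020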
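Material: human MC4R-expressing U2OS cells. Probe or stimulus: Melanotan II challenge. Dosing: 6.5 µM single dose. Times: 30-min compound, 1-h challenge, 1-h detection, room temperature. Technique: TR-FRET with Eu-cAMP and labeled anti-cAMP, 671 nm. Replication: singlicate.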
OPRM1-OPRD1 inv = inverse agonists of human mu-delta opioid receptor heterodimerization; P35372+P41143; cell-based MOR-DOR heterodimer luminescence, inverse agonism; inhibition, % at 9.3 µM; 340,000 tested, 0.21% active; AID 504357; in the data active = inhibition above about 22%, passing the limit was not always enough;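 note: 0% = cells with DMSO and 100% = wells without cells with DMSO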
HTR5A ag = counter-screen for OPRM1-OPRD1 agonists: human HTR5A agonism | 340,000 tested, 0.61% active | HTR5A agonist assay, luminescence, cell-based | activation, % at 9.3 µM | P47898 | AID 504692; in the data active = activation mostly above about 9.5%, no sharp cut-off; inactive = mostly below about 7.6%;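 note: 0% = cells with vehicle only and 100% = reference agonist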
OPRM1-D1 inv cf = confirmation of human OPRM1-OPRD1 heterodimerization inverse agonists | 580 tested, 20% active | cells expressing OPRM1/OPRD1 heterodimer, luminescence | AID 504900 | inhibition, % at 9.3 µM | shares compounds with OPRM1-OPRD1 inv; in the data active = inhibition above about 32%;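 note: 0% = cells with DMSO and 100% = wells lacking cells with DMSO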
HTR5A inv ctr2 = inverse agonist of human HTR5A in OPRM1-OPRD1 counter-screen | inhibition, % at 9.3 µM | 580 tested, under 10 active | HTR5A-expressing cells, luminescence, inverse agonism | shares compounds with OPRM1-OPRD1 inv; call rule not given here;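 note: 0% = cells with DMSO and 100% = no-cell wells with DMSO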
Starred values were filed as active, the others as inactive; i = inactive; nt = no result given. Only some compounds are listed: those with a hit (about 2.4% of all), similar ones and a draw of the others.

SMILES | HTR5A inv ag | MC4R barr agon | OPRM1-OPRD1 ag | MC4R antag cAMP | OPRM1-OPRD1 inv | HTR5A ag | OPRM1-D1 inv cf | HTR5A inv ctr2
O=C(c1ccccc1Cl)N(Cc1ccc(Br)cc1)N1C(=O)CCCC1=O | -10.0 | -0.5 | -3.0 | 2.1 | 15.4 | 0.3 | nt | nt
COc1ccc(S(=O)(=O)NNc2nc(C)cc(C)n2)cc1Br | 1.0 | 0.8 | -5.6 | 3.8 | 30.8* | -0.4 | -1.6 | -8.1
COc1ccc(S(=O)(=O)N(C)CC(=O)NC2CC2)cc1OC | -9.1 | -2.9 | -3.0 | 5.0 | 15.4 | 3.8 | nt | nt
COc1c(Br)cc(Br)cc1/C=N/NC(=O)c1ccncc1 | 9.4 | -1.7 | 2.4 | 0.2 | -13.0 | 0.6 | nt | nt
CCc1c(C)c2ccc(OC(C)C(=O)NC(Cc3c[nH]c4ccc(O)cc34)C(=O)O)c(C)c2oc1=O (stereo not drawn) | -2.5 | 2.0 | -0.4 | -4.2 | 1.8 | 2.8 | nt | nt
O=C(COC(=O)CN1C(=O)C(=O)c2ccccc21)OCN1C(=O)c2ccccc2C1=O | -4.5 | -1.9 | -7.6 | -21.5 | 40.2* | -0.5 | 19.1 | -2.7
O=C1c2ccccc2-c2nc3ccccc3nc21 | 10.1 | -0.5 | -16.1 | -2.3 | 79.4* | -6.3 | -437.0 | -9.9
COc1cccc(C(=O)NC(=S)Nc2nnn(C)n2)c1 | 9.3 | -2.6 | -5.0 | 12.9 | 27.9* | 0.8 | -2.0 | 14.7
O=C(CNC(=O)c1ccc(Br)o1)OCC(=O)c1cccc([N+](=O)[O-])c1 | 35.7* | -2.9 | -18.2 | 3.7 | 83.5* | -14.0 | i | -22.0
O=C(c1cc(Cl)cc(Cl)c1)N1CCC2CC1c1cc(N3CCCCC3)ccc12 (stereo not drawn) | nt | -0.5 | nt | 8.0 | nt | nt | nt | nt
CC1CC(=O)N(c2ccc(Br)cc2)C(=O)C1 | -28.6 | 0.1 | -2.0 | 0.5 | 9.7 | -2.8 | nt | nt
Cc1ccc(C(=O)COC(=O)CCC(=O)Nc2cc(Cl)ccc2Cl)cc1[N+](=O)[O-] | 33.4 | 1.9 | -12.2 | 0.6 | 51.5* | -13.3 | 36.2* | 10.4
Cc1nn(C(C)C(=O)c2cccc(Cl)c2)c(C)c1[N+](=O)[O-] (stereo not drawn) | 13.5 | -2.2 | -1.3 | 6.1 | 6.6 | 0.2 | nt | nt
Cc1nnsc1C(=O)NNc1ccc(C(C)(C)C)cc1 | -9.8 | 0.5 | -15.1 | 0.1 | 77.0* | 1.7 | -27.3 | 10.2
NC(N)=NS(=O)(=O)c1ccc(N=C2C(=O)Nc3ccccc32)cc1 | 28.5 | -2.5 | -10.4 | 5.4 | 53.3* | -7.8 | 70.0* | 16.5
O=C(CN=C1NS(=O)(=O)c2ccccc21)OCC(=O)c1cc(F)ccc1F | 11.0 | -4.9 | -5.9 | 3.0 | 29.8* | -2.7 | 7.4 | 45.7*
Cn1nnc(NC(=S)NC(=O)c2cccc3c(Cl)cccc23)n1 | 14.6 | -5.0 | -5.9 | -2.5 | 31.4* | -3.6 | -12.7 | 16.5
O=C(NC(=S)Nc1ccccc1O)c1cncc(Br)c1 | 10.1 | -0.8 | -8.3 | 0.9 | 41.2* | -3.9 | -99.3 | -31.7
COc1ccccc1NC(=O)Nc1nnc(C(C)C)s1 | -19.9 | -1.6 | -1.2 | -1.9 | 6.6 | -3.5 | nt | nt
O=C(CNC(=O)C1CCCCC1)OCC(=O)c1cccc(Cl)c1 | 15.7 | -1.5 | -8.3 | 13.1 | 35.8* | -6.4 | 12.7 | -2.3
O=C1C(=O)N(CCS(=O)(=O)c2ccccc2)c2ccccc21 | 11.8 | -1.8 | -11.7 | 2.7 | 58.3* | -1.4 | i | -13.6
Cn1cnc([N+](=O)[O-])c1S(=O)(=O)Oc1ccccc1 | 21.0 | -3.4 | -8.2 | 4.1 | 39.9* | -5.3 | 8.8 | 14.3
O=C(COC(=O)CN1C(=O)c2ccccc2C1=O)Nc1ccccc1[N+](=O)[O-] | 14.3 | -1.4 | 0.7 | 11.6 | -2.6 | -5.7 | nt | nt
CC(Cn1cncn1)NC(=O)c1cc(COc2cccc(C(F)(F)F)c2)on1 (stereo not drawn) | -27.3 | -3.2 | -1.7 | 7.3 | 9.2 | 4.7 | nt | nt
CCOC(=O)Cc1csc(NC(=O)c2cccc([N+](=O)[O-])c2)n1 | -5.7 | -2.4 | -1.9 | 0.8 | 8.7 | 1.6 | nt | nt
SMILES | HTR5A inv ag | MC4R barr agon | OPRM1-OPRD1 ag | MC4R antag cAMP | OPRM1-OPRD1 inv | HTR5A ag | OPRM1-D1 inv cf | HTR5A inv ctr2
CC1=C/C(=C(/c2ccc(O)c(C)c2)c2ccccc2S(=O)(=O)O)C=CC1=O | 15.0 | -5.5 | -7.1 | -1.6 | 29.2* | -5.4 | i | -9.3
Cc1cc(NC(=O)CSCC(=O)OCC(=O)c2cccc(Br)c2)no1 | 20.4 | -2.0 | -6.5 | 5.9 | 26.8* | -8.3 | -34.5 | 6.6
Cc1ccccc1CN1C(=O)C(O)(CC(=O)c2ccncc2)c2ccccc21 (stereo not drawn) | 3.5 | -2.5 | -8.0 | -18.1 | 45.0* | -1.3 | -84.1 | -31.8
Cc1c(N=C2C(=O)Nc3ccccc32)c(=O)n(-c2ccccc2)n1C | 17.5 | -1.1 | -10.1 | 1.0 | 52.1* | -6.2 | 41.7* | 23.0
O=C(CCC(=O)OCC(=O)c1cccc([N+](=O)[O-])c1)NC1CCCCC1 | -19.2 | -0.9 | -11.6 | 15.1 | 61.7* | -4.6 | -22.2 | 10.4
CCOc1ccc(N=C2C(=O)Nc3ccc(C)c(Br)c32)cc1 | 16.6 | -2.0 | -9.6 | 4.6 | 53.4* | -4.2 | 83.4* | 10.8
N=c1c2c(ncn1Cc1ccco1)Oc1c(ccc3ccccc13)C2c1ccccc1 (stereo not drawn) | 0.4 | -2.1 | -1.4 | 20.8 | 7.7 | 1.4 | nt | nt
Cc1ccc(C(=O)COC(=O)CNC(=O)C(c2ccccc2)c2ccccc2)cc1[N+](=O)[O-] | 16.1 | -1.5 | -11.8 | 8.1 | 66.3* | -4.6 | 41.1* | 12.1
COc1ccc(C(=O)CNc2ccc(C)cc2C)cc1 | -8.9 | 0.9 | -6.6 | 7.8 | 32.5* | 3.4 | 70.3* | 1.9
Cc1ccc(OCC(=O)OCC(=O)c2cccc([N+](=O)[O-])c2)cc1C | 18.5 | -1.4 | -7.7 | 0.4 | 43.8* | -5.1 | -26.5 | 3.6
Cn1nc(C(=O)NNC(=O)Cc2ccc(S(=O)(=O)N3CCOCC3)s2)c2ccccc2c1=O | 4.1 | 0.7 | -0.7 | 15.2 | 3.8 | -1.1 | nt | nt
COc1ccc(CN2CCNC(=O)C2CC(=O)N(C)CCC2CCOCC2)c(OC)c1 (stereo not drawn) | -7.3 | -3.1 | -1.9 | 8.0 | 9.7 | 1.7 | nt | nt
O=C1C(=O)N(Cc2cccs2)c2ccccc21 | 0.4 | -1.1 | -9.4 | 2.5 | 48.4* | -0.1 | 16.3 | -1.1
CCCn1c(=O)[nH]c(=O)c2c1nc(-c1ccc(C#N)cc1)n2CCOC | -5.1 | -1.4 | -2.9 | -0.6 | 18.5 | 1.8 | nt | nt
O=C1N(Cc2ccccc2)CC2(Br)COCOC12O (stereo not drawn) | 19.0 | -0.8 | -8.7 | 0.4 | 44.9* | -4.9 | -20.8 | -1.3
COC(=O)C1NN=C(C(=O)c2ccc(Cl)cc2)C1c1ccc(OC)cc1 (stereo not drawn) | 24.4 | 1.1 | -7.8 | 2.0 | 46.9* | -9.1 | 15.8 | 1.8
CC1CCN(Cc2c(C(=O)N/N=C/c3cc(Br)ccc3O)nnn2-c2nonc2N)CC1 | -27.2 | 5.3 | 8.3 | 23.2 | -46.5 | 11.2 | nt | nt
